T cruzi repl: T. cruzi replication inhibition; T. cruzi beta-gal in NIH3T3, luminescence, 90 h; inhibition, % (test concentration not listed); 300,000 tested, 1.4% active; AID 1885;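 active = mean inhibition across valid replicates above about 55%, limit read from the data; inconclusive = mean below that limit but half or more replicates reach it; inactive = mean below it, under half of replicates reach it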;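 also: signal also drops with host cell toxicity which is not excluded here; 0% = plate median of DMSO wells and 100% = zero luminescence signal; higher percent means less beta-gal luminescence so fewer parasites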
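System: NIH/3T3 fibroblasts plus reporter T. cruzi. Medium: DMEM plus 2% FBS. Probe or stimulus: 5000 reporter trypomastigotes per well. Compound: single 50 nL compound addition per well in DMSO. Incubation: co-culture of at least 90 h after 3 h attachment. Detection: GalScreen β-gal luminescence, detergent lysis, 60 min. Evaluation: parasite load inhibition, %.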
V-ATPase pH: alters yeast V-ATPase proton transport | response, % at 10 µM | 350,000 tested, 0.37% active | S. cerevisiae, pHLuorin cytosolic pH fluorescence; in the data active = response mostly above about 7.3%, no sharp cut-off; inactive = mostly below about 5.4%; also: actives read high
NRP1-CendR mod: alters CendR peptide binding to human NRP-1. O14786. FAM-RPARPAR peptide binding to NRP-1, fluorescence polarization. inhibition, % at 25 µM. 360,000 tested, 0.85% active. AID 602438;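 active = inhibition or corrected inhibition above about 18%, plus a signal ratio from 0.5 to 1.5, limit read from the data, passing the limit was not always enough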
Target sequence (O14786 whole entry, looked up): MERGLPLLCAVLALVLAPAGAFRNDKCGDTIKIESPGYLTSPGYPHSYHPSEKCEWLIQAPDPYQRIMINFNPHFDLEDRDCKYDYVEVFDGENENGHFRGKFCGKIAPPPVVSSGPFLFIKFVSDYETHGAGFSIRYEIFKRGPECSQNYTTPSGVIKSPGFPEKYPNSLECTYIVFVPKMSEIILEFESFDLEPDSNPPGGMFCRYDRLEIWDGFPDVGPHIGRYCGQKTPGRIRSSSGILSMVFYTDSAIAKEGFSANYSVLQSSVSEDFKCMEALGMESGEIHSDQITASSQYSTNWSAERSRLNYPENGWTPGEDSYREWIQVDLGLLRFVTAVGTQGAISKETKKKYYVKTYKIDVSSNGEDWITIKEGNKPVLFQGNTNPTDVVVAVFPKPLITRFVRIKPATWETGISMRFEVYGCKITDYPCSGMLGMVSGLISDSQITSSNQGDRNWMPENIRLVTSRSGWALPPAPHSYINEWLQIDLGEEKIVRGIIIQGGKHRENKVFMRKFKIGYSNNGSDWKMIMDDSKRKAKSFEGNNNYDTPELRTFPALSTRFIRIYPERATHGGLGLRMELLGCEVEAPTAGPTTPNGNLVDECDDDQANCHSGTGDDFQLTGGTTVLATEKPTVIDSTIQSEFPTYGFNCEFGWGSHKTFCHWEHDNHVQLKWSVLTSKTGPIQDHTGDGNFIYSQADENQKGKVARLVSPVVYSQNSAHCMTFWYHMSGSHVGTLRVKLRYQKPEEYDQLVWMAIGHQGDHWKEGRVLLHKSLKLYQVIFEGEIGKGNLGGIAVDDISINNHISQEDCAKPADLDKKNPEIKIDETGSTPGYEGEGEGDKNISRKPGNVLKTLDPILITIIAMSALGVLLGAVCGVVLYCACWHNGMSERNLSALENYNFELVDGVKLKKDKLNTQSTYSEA
AI-2 QS mod: Vibrio harveyi AI-2 quorum sensing modulation. Vibrio harveyi JMH597 AI-2 luminescence/OD600 ratio, 9 h; stronger effect = lower value; strain lacks LuxN and CqsS sensors; 0 = neutral-control median. activity change, % at 7.5 µM. 300,000 tested, 0.4% active; in the data active = activity change below about -75%, passing the limit was not always enough; inconclusive = no clear call, values can overlap the other calls;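 also: luminescence divided by OD600 gain over 9 h not by final OD600 alone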
Yeast superoxide: yeast age-related superoxide inhibition as caloric restriction mimetic | AID 2690 | 330,000 tested, 0.18% active | superoxide response (% of plate mean), % at 10 µM | S. cerevisiae aged cells, superoxide DHE fluorescence; stronger effect = lower value;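 active = superoxide response under a set limit, about three screen SD below normal, cut at about 65% in these data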;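 also: yeast aged for seven days with compound at 30 °C before DHE staining; 100% = average MFI of all compound-treated wells on the plate with controls excluded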
HIF act: HIF pathway transcriptional activation; U2OS HRE-luciferase reporter, luminescence; normalized: DMSO 0%, desferrioxamine 100%; activation, % at 7.5 µM (by protocol); 300,000 tested, 0.32% active; AID 1910;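 active = mean activation of at least 10% of the iron chelator positive control signal, with at least half of replicates also reaching 10%; inconclusive = mean and replicate majority disagree about reaching 10%; inactive = mean and most replicates under 10%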
Starred values were filed as active, the others as inactive; ? = inconclusive; / = not tested or not shown. In the library only some 3% were active in any assay of this set; here they are far more common.

SMILES	T cruzi repl	V-ATPase pH	NRP1-CendR mod	AI-2 QS mod	Yeast superoxide	HIF act
Cc1sc2nc[nH]c(=O)c2c1-c1ccc(Cl)cc1	-17	-2	1	18	97	-27
CCN1CCN(c2ccc(S(=O)(=O)N3CCOCC3)cc2NC(=O)c2ccc(OCC(C)C)cc2)CC1	/	3	8	/	/	/
CCN1CCN(c2ccc(S(=O)(=O)N3CCCCC3)cc2NC(=O)Cc2ccccc2)CC1	45	-2	-11	-2	95	0
CN(Cc1ccccc1)C(=O)c1nc[nH]c1C(=O)N1CCN(C(=O)OC(C)(C)C)CC1	/	-4	37*	/	92	/
CC(=O)Nc1sc(NC(=O)c2ccc([N+](=O)[O-])cc2)nc1-c1cccs1	33	3	-2	25	101	0
CCOC(=O)CCS(=O)(=O)c1nc(-c2ccccc2)cc(C(F)(F)F)n1	-56	-3	5	19	102	10*
COCCNc1nc(-c2cc(C)n(CCc3ccc(OC)cc3)c2C)cs1	60*	2	-44	142	114	-1
CN(c1ccccc1)S(=O)(=O)c1ccc(C(=O)Nc2ccncc2)cc1	70*	6	-8	6	92	0
c1ccc2c(c1)CC(N1CCCCC1)c1ccccc1S2 (centres undefined)	-30	-4	41*	33	95	0
COc1ccc(NC(=S)NC(NC(=O)c2cccc(C)c2)C(Cl)(Cl)Cl)c([N+](=O)[O-])c1 (centres undefined)	/	11	8	/	99	/
CN(CC(=O)Nc1ccccc1Cl)C(=O)C1CSC2(C)CCC(=O)N12 (centres undefined)	/	2	21*	/	101	/
CNC(=O)NC(=O)CSc1cccc(C(F)(F)F)c1	12	1	38*	5	90	0
CCOc1ccccc1NC(=O)COC(=O)C1CCC(=O)N1 (centres undefined)	/	0	-1	/	83	/
O=C(Cc1cccs1)NCc1cccc(CNC(=O)Cc2cccs2)c1	0	0	-3	14	104	0
Cc1cccc(NS(=O)(=O)c2cc(C(=O)NCc3ccccn3)ccc2C)c1	32	-1	9	16	91	0
Cc1ccc(NC(=O)CCNC(=O)c2ccc([N+](=O)[O-])cc2)cc1S(=O)(=O)N(C)C	21	-2	39*	6	119	0
CC(=O)Nc1ccc2nc(NC(=O)c3cccs3)sc2c1	1	-3	-5	22	90	1
CCc1ccc(-c2cc3c(=O)n(CC(=O)NCCCN4CCN(CC)CC4)nc(C)n3n2)cc1	31	1	24*	3	107	1
CCOC(=O)c1ccc(-c2c(-c3cc(OC)c(OC)c(OC)c3)noc2C)cc1F	27	-5	25*	9	108	1
CC(C)C(CCNC(=O)CC(Cc1ccccc1)c1ccco1)c1ccco1 (centres undefined)	8	-6	-25	21	98	0
COc1ccc2cc(C3=CC(=O)CCC3)ccc2c1	/	-10	28*	/	/	/
CCn1ccnc1CN(C)Cc1cn(-c2ccc(C)cc2)nc1-c1cccc(C)c1	66*	5	-14	41	99	1
OCc1ccccc1OCCCOc1cccc2cccnc12	13	-4	33*	28	99	2
O=C(Nc1cccc(-c2nnn(CC(=O)N3CCc4ccccc4C3)n2)c1)C1CCC1	8	-3	-3	35	116	0
Cc1ccc(-c2nc3ccccc3nc2NN)cc1	0	-1	3	25	94	18*
SMILES	T cruzi repl	V-ATPase pH	NRP1-CendR mod	AI-2 QS mod	Yeast superoxide	HIF act
CC(C)CC(=O)c1c[nH]c(C(=O)O)c1	-4	-1	10	19	112	1
CN1CCC(=C(c2ccc(Cl)cc2)c2ccccn2)CC1	69*	2	-5	20	127	-57
COc1cc(CN2CCCC(CO)(Cc3cccc(Cl)c3)C2)cc(OC)c1O (centres undefined)	15	1	3	12	87	1
COc1ccc(C(=O)c2c(C(F)(F)F)oc3c2C(=O)c2ccccc2C3=O)cc1OC	65*	10	0	9	133	-3
CC(C(=O)Nc1ccc2c(c1)OCCO2)c1ccc([N+](=O)[O-])cc1 (centres undefined)	-4	0	-3	19	96	0
Cc1cc(NC(=O)CON=C(N)CC(=O)Nc2ccccc2Cl)ccc1Br	/	-3	-7	/	/	/
Cc1cc(Cl)ccc1C(=O)C1CCCN(C(=O)c2snnc2C)C1 (centres undefined)	-3	-2	-1	17	99	0
CCCCCCCCCC(=O)N/N=C(\C)c1cccnc1	62*	3	1	2	103	0
C=C1CN(Cc2ccccc2)S(=O)(=O)c2ccccc21	-14	-1	24*	-3	93	-1
Cc1nc2ccc(NS(=O)(=O)c3ccccc3Cl)cc2s1	/	3	-38	/	94	/
COC(=O)c1ccc(NC(=S)N2CCN(Cc3ccccc3Cl)CC2)cc1	1	2	11	3	92	0
Nc1ccc(S(=O)(=O)NNC(=O)C(=O)NNc2ccccc2)cc1	67*	-2	5	9	97	0
CC(C)(C)NC(=O)C(c1ccc(O)cc1)N(C(=O)CCC(=O)Nc1nccs1)c1cccc(F)c1 (centres undefined)	-12	4	9	20	94	0
O=C(Nc1cccc(-c2cn3cccnc3n2)c1)c1ccco1	68*	-2	-4	18	91	0
CC(=O)Nc1ccc2c(c1)c1ccccc1n2C(C)=O	17	2	13	-2	104	-1
Cc1ccc(C(=O)NCc2ccccc2)cc1Br	14	-1	3	-77*	95	1
Cc1ccc(S(=O)(=O)N2CCCCC2)cc1NC(=O)COC(=O)C1CC1	/	-1	0	/	/	/
O=C(N/N=C\c1ccc([N+](=O)[O-])o1)C1COc2ccccc2O1 (centres undefined)	61*	0	11	-87*	122	-1
FC(F)(F)c1cc(-c2ccco2)nc(NCc2cccnc2)n1	6	1	-8	-10	91	0
Cn1c(=O)c2c(SCC(N)=O)nc(CC(C)(C)C)nc2n(C)c1=O	13	5	-2	-3	106	0

Source: PubChem
